Measured values taken from publication PMC3018740 (Fitoterapia, 2010).
Entries after “also recorded” stand apart in the source; their conditions may differ.

Assays:
Human recombinant COX-2 [1] = target: T1, Human recombinant COX-2 (Homo sapiens, UniProt P35354); assay: Pulsed ultrafiltration LC-MS-MS screening for COX-2 ligands; type: binding; settings: for Relative binding to COX-2: bound/free ratio = (pulsed ultrafiltration peak area)/(peak area washing buffer); for Specific binding to COX-2 (in words): pulsed ultrafiltration LC-MS-MS
T1 sequence (P35354 18-604): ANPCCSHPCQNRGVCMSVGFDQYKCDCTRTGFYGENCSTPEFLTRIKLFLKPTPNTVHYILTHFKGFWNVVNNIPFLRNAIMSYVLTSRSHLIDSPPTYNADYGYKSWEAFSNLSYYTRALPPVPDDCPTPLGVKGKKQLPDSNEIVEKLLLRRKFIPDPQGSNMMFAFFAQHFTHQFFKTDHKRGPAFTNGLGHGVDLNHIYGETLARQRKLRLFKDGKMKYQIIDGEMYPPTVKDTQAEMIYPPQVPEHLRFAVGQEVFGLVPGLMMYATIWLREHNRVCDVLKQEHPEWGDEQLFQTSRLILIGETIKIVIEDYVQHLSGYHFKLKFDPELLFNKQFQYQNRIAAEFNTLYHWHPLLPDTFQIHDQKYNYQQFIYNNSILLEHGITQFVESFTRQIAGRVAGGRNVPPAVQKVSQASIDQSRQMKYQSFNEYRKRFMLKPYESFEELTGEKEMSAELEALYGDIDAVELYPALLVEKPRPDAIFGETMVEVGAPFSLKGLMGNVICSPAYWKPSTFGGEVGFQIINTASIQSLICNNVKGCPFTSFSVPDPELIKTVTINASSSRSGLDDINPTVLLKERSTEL

COX-2 = settings: read-out: Previously reported IC50 for inhibition of COX-2; cell-based assay; cited from earlier work
ovine COX-1 = target: T2, ovine COX-1 (Ovis aries, UniProt P05979); assay: COX-1 inhibition assay; type: biochemical; settings: for IC50: read-out: IC50 COX-1, purified compounds
T2 sequence (P05979 25-600): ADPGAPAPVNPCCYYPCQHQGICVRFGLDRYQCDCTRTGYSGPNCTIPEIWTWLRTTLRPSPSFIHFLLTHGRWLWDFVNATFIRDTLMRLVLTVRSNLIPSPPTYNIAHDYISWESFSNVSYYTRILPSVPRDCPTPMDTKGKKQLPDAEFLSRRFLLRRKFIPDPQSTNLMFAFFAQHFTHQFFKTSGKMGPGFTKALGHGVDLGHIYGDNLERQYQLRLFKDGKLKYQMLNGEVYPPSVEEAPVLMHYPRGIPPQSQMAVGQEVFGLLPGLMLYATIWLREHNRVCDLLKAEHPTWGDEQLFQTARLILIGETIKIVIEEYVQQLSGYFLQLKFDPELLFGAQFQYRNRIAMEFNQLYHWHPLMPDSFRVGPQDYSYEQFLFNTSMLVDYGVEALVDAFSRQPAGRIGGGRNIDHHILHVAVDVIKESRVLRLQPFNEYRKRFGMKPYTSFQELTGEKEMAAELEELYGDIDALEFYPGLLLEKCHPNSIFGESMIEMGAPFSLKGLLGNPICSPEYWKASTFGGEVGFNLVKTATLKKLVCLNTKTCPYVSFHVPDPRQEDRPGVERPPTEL
Procedure, shortened: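 PGE2 produced by COX-1 with test compound present was quantified by LC-MS-MS. Percent inhibition was calculated against PGE2 from the negative-control incubation. Each compound was tested at 12 concentrations, three times each. IC50 was obtained by fitting the inhibition curve.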

Human recombinant COX-2 [2] = target: T1, Human recombinant COX-2; assay: COX-2 inhibition assay; type: biochemical; settings: read-out: IC50 COX-2; purified compounds

Row | Compound | Relative binding to COX-2 (Human recombinant COX-2 [1]) | IC50 (ovine COX-1) [µM] | IC50 (Human recombinant COX-2 [2]) [µM] | Specific binding to COX-2 (in words) (Human recombinant COX-2 [1]) | IC50 (COX-2) [µM] | Inhibition of COX-1 (in words) (ovine COX-1)
1 | 6-dehydro-6-gingerol | 0 |  |  |  |  | 
2 | CCCCC/C=C/[C@H](O)CC(=O)CCc1ccc(O)c(OC)c1 [6-dehydro-8-gingerol] | 0 |  |  |  |  | 
3 | CCCCCCC/C=C/[C@H](O)CC(=O)CCc1ccc(O)c(OC)c1 [6-dehydro-10-gingerol] | 0.15 ± 0.01 |  |  | bound to the enzyme active site |  | 
4 | CCCCC[C@H](O)C[C@H](O)CCc1ccc(O)c(OC)c1 [6-gingerdiol] | 0 |  |  |  |  | 
5 | CCCCCC(=O)CC(=O)CCc1ccc(O)c(OC)c1 [6-gingerdione] | 0.23 ± 0.02 |  |  | bound to the enzyme active site |  | 
6 | CCCCC[C@H](O)CC(=O)CCc1ccc(O)c(OC)c1 [6-gingerol] | 0 |  |  | not 6-gingerol or 8-gingerol bound to COX-2 | > 50 | 
7 | CCCCCCCC(=O)CCc1ccc(O)c(OC)c1 [6-paradol] |  |  |  | bound to the enzyme active site; also recorded: bound to COX-2 |  | 
8 | CCCCC/C=C/C(=O)CCc1ccc(O)c(OC)c1 [6-shogaol] | 0 |  |  | COX-2 ligands but not 6-shogaol or 12-shogaol | 2.1 | 
9 | CCCCCCCC(O)CC(O)CCc1ccc(O)c(OC)c1 (stereo not shown) [8-gingerdiol] | 0 |  |  |  |  | 
10 | CCCCCCCC(=O)CC(=O)CCc1ccc(O)c(OC)c1 [8-gingerdione] | 0.20 ± 0.03 |  |  | bound to the enzyme active site |  | 
11 | CCCCCCC[C@H](O)CC(=O)CCc1ccc(O)c(OC)c1 [8-gingerol] | 0 |  |  | not 6-gingerol or 8-gingerol bound to COX-2 | 10 | 
12 | CCCCCCCCCC(=O)CCc1ccc(O)c(OC)c1 [8-paradol] | 0.70 ± 0.02 |  |  | bound to the enzyme active site; also recorded: bound to COX-2 |  | 

The next lines start with results.

Row | Relative binding to COX-2 (Human recombinant COX-2 [1]) | IC50 (ovine COX-1) [µM] | IC50 (Human recombinant COX-2 [2]) [µM] | Compound | Specific binding to COX-2 (in words) (Human recombinant COX-2 [1]) | IC50 (COX-2) [µM] | Inhibition of COX-1 (in words) (ovine COX-1)
13 | 0.27 ± 0.02 | > 50 | 17.5 ± 2.2 | CCCCCCC/C=C/C(=O)CCc1ccc(O)c(OC)c1 [8-shogaol] | bound to the enzyme active site; also recorded: COX-2 ligands | 7.2 | No inhibition of COX-1 was detected; also recorded: did not inhibit COX-1
14 | 0.24 ± 0.05 |  |  | CCCCCCCCCC(=O)CC(=O)CCc1ccc(O)c(OC)c1 [10-gingerdione] | bound to the enzyme active site |  | 
15 | 0.17 ± 0.03 | > 50 | 32 ± 1.5 | CCCCCCCCC[C@H](O)CC(=O)CCc1ccc(O)c(OC)c1 [10-gingerol] | bound to the enzyme active site; also recorded: bound to COX-2 |  | No inhibition of COX-1 was detected; also recorded: did not inhibit COX-1
16 | 0 |  |  | CCCCCCCCCCCC(=O)CCc1ccc(O)c(OC)c1 [10-paradol] | not 10-paradol bound to COX-2 |  | 
17 | 0.35 ± 0.03 | > 50 | 7.5 ± 0.6 | CCCCCCCCC/C=C/C(=O)CCc1ccc(O)c(OC)c1 [10-shogaol] | bound to the enzyme active site; also recorded: COX-2 ligands |  | No inhibition of COX-1 was detected; also recorded: did not inhibit COX-1
18 | 0.23 ± 0.01 |  |  | CCCCCCCCCCC[C@H](O)CC(=O)CCc1ccc(O)c(OC)c1 [12-gingerol] | bound to the enzyme active site; also recorded: bound to COX-2 |  | 
19 | 0 |  |  | CCCCCCCCCCC/C=C/C(=O)CCc1ccc(O)c(OC)c1 [12-shogaol] | COX-2 ligands but not 6-shogaol or 12-shogaol |  | 
